Bioassay records deposited in PubChem BioAssay by Sanford-Burnham Center for Chemical Genomics.
Shown are actives, neighbours in structure and some others; about 1.5% of the full set was active somewhere.
APJ antagonist = antagonists of human APJ apelin receptor; P35414; CHO-K1 APJ beta-arrestin complementation, luminescence; inhibition, % at 20 µM; hit rate 0.32% among 330,000;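 active = inhibition above about 40% at 20 µM, limit read from the data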;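 note: cells challenged with 10 nM apelin-13 agonist together with compound; plate controls were apelin-13 plus DMSO wells for no effect and DMSO wells lacking apelin-13 for full effect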
CXCR6 inh = inhibitors of human CXCR6 receptor | O00574 | inhibition, % at 20 µM | CHO-K1 PathHunter CXCR6 beta-arrestin, luminescence | hit rate 0.36% among 360,000; in the data active = inhibition above about 34%, passing the limit was not always enough;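 note: antagonist mode with CXCL16 agonist at 10 nM final; 0% = 10 nM CXCL16 with DMSO and 100% = unstimulated wells without agonist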
EBI2 antag = antagonists of human EBI2 receptor; AID 651636; hit rate 0.81% among 360,000; P32249; inhibition, % at 5 µM; EBI2 beta-arrestin recruitment, luminescence, 7a,25-OHC stimulated; in the data active = inhibition above about 38%;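 note: enzyme fragment complementation signal reports receptor beta-arrestin coupling in cells; 0% = agonist plus DMSO wells and 100% = wells without agonist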
CCR6 antag = blocks CCL20-driven beta-arrestin recruitment at human CCR6. CHO-K1 CCR6 PathHunter beta-arrestin, luminescence, CCL20-stimulated. hit rate 0.49% among 340,000. inhibition, % at 20 µM;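 active = compounds whose inhibition of the agonist-driven luminescence signal at 20 µM reaches about 50%, limit read from the data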;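 note: cells stimulated with CCL20 at 14 nM final; plate controls were DMSO with CCL20 for no effect and DMSO without agonist for full effect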
Target sequence (P51684 whole entry, looked up): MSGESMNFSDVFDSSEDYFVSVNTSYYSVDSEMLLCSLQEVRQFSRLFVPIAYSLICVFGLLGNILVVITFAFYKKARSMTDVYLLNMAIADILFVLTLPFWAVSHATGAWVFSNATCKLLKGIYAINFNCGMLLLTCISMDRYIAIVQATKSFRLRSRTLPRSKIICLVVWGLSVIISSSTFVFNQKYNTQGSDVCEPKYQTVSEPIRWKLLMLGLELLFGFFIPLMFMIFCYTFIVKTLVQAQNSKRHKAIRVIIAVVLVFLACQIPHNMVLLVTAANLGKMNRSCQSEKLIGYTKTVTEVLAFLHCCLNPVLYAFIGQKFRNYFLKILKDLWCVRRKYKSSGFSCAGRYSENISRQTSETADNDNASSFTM
APJ agonist = activates the human apelin receptor APJ; P35414; CHO-K1 APJ PathHunter beta-arrestin, luminescence; 0% DMSO wells, 100% apelin; activation, % at 20 µM; hit rate 0.11% among 330,000; AID 2520;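 active = activation more than six SD over the plate average, tested at 20 µM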;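 note: 0% = DMSO alone and 100% = apelin-13 at 10 nM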
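Assay system – PathHunter CHO-K1 APJ (AGTRL-1) beta-arrestin reporter cells · Compound – one dose, 20 µM compound, 1% DMSO · Timing – compound 90 min 25 °C, reagent 1 h · Measured by – luminescence from split beta-galactosidase complementation, Galacton Star/Emerald II substrate · Measure – beta-arrestin recruitment to APJ as agonist activity, luminescent signal · Benchmarks – DMSO vs Apelin-13 10 nM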
CXCR6 confirm = CXCR6 antagonism confirmation, single concentration; shares compounds with CXCR6 inh; CHO-K1 CXCR6 PathHunter beta-arrestin, luminescence; inhibition, % at 20 µM; hit rate 65% among 700;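 active = mean inhibition over four retests above 40%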;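 note: receptor stimulated with 10 nM CXCL16 agonist; beta-galactosidase fragment complementation upon beta-arrestin recruitment to receptor; plate controls were CXCL16 plus DMSO for no effect and DMSO without CXCL16 for full effect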
Active calls of the source: *; · = no result given.

SMILES | APJ antagonist | CXCR6 inh | EBI2 antag | CCR6 antag | APJ agonist | CXCR6 confirm
O=Cc1s/c(=N\S(=O)(=O)c2ccccc2)n(CCCCl)c1Cl | · | 97.7* | 21.9 | 105.0* | · | 104.4*
O=C(C(=Cc1ccc(F)cc1)C(=O)c1ccccc1)c1ccccc1 | · | 42.3* | 25.2 | · | · | 58.5*
CCOc1ccc(-c2ccc(C3=CC(=O)C[C@H](c4ccc(F)cc4)C3)cc2)cc1 | · | -5.2 | -1.6 | · | · | ·
CC(NC(=O)CCC(=O)NCc1ccc(F)cc1)c1ccccc1 (stereo unspecified) | -9.3 | 79.7* | 7.0 | 17.8 | -2.7 | -3.6
CCN(C)C1CN(Cc2cn(Cc3ccc(C(F)(F)F)cc3)nn2)S(=O)(=O)C1 (stereo unspecified) | · | -0.5 | -8.4 | · | · | ·
CCOC(=O)c1c(C)oc2c1c(C=NCc1ccccn1)c(O)c1ccccc12 | · | 98.0* | 42.3 | 76.8* | · | 63.8*
O=S(=O)(Cc1ccc(Cl)cc1)N1CCCC1 | -6.8 | 1.2 | -3.2 | 1.1 | 3.2 | ·
COC(=O)CN1C(=O)[C@H]2[C@@H](c3ccc(C)o3)N3C(=O)CN(Cc4ccccn4)C(=O)[C@@]3(C)[C@H]2C1=O | 1.6 | 104.1* | -4.0 | 4.0 | 5.2 | 2.7
Cc1ccc(F)c(S(=O)(=O)NC(=O)C2(C)CCN2C(=O)Cc2ccccc2)c1 (stereo unspecified) | · | -13.2 | 7.4 | · | · | ·
Cc1nnc(Sc2cc(NCCCO)c([N+](=O)[O-])c3nonc23)s1 | · | 66.8* | -7.8 | 92.2* | · | 99.8*
O=C1C=CC(=O)c2c(O)c(N3CCN(CCO)CC3)c(Cl)c(O)c21 | · | 66.4* | -19.2 | 101.5* | · | ·
CC1=NN(c2ccccc2)C(=O)C1CCC#N (stereo unspecified) | · | 7.7 | -5.8 | · | · | ·
COc1ccc(NC(=S)N(CCc2c(C)[nH]c3ccccc23)Cc2cccnc2)cc1 | -7.2 | 37.2* | 4.8 | 7.2 | -4.1 | 23.4
Cc1c(NS(=O)(=O)c2cccs2)cccc1-c1nc2cccnc2s1 | -5.4 | -3.9 | -14.2 | 0.9 | -1.1 | ·
CCN1CCN(CCC(=O)Nc2cc(OC)cc(OC)c2)CC1 | 0.6 | 2.8 | -2.0 | 10.6 | 2.3 | ·
CCCCn1nnnc1C(c1ccccc1)N1CCN(c2ccc(C)cc2)CC1 (stereo unspecified) | · | 6.2 | 4.1 | · | · | ·
CCC(C)[C@H](NC(=O)N1CCN(c2cccc(C(F)(F)F)c2)CC1)C(=O)OC (stereo partly specified) | 25.0 | 50.9* | -9.8 | 7.4 | -1.2 | 10.4
Cc1ccccc1N1C(=O)c2ccccc2C1O (stereo unspecified) | -7.2 | 6.2 | 0.5 | 5.5 | -1.9 | ·
COC(=O)[C@H](CCSC)NC(=O)Nc1ccc(OC)cc1OC | 24.7 | 77.2* | -1.0 | -1.0 | -3.0 | -1.9
Fc1ccccc1NC(=S)NNc1ncc(C(F)(F)F)cc1Cl | 37.2 | 50.3* | 9.0 | 68.2* | 3.3 | 38.4
CC1CCN(C(=O)c2cc(S(=O)(=O)N3CCOCC3)ccc2N2CCCC2)CC1 | -2.1 | -2.6 | -12.1 | 6.1 | 3.5 | ·
O=S(=O)(/C=C/C=C/S(=O)(=O)c1ccccc1)c1ccccc1 | · | 69.6* | 53.7* | 88.6* | · | 67.4*
CCc1ccccc1Nc1nc(N)nc(COC(=O)c2c(C)noc2C)n1 | -6.9 | 2.2 | -8.1 | 10.9 | -1.0 | ·
CC(=O)OC[C@@H]1CN(Cc2ccccc2)C[C@H](n2cnc3c(N(C)C(C)C)ncnc32)O1 | · | 4.7 | 9.0 | · | · | ·
FC(F)(F)c1cnc(NNC(=S)Nc2ccccc2)c(Cl)c1 | · | 73.1* | 27.6 | · | · | 73.6*
COc1ccccc1C(=O)Nc1ccc(Cc2ccncc2)cc1 | -3.8 | -14.3 | 1.1 | 10.6 | · | ·
CCOc1ccc2oc(C(=O)NCc3ccccc3CN3CCCC3)c(C)c2c1 | 10.6 | -8.6 | 3.6 | 1.1 | -1.3 | ·
C/C(=N\NC(=O)C1COc2ccccc2O1)c1ccccn1 (stereo unspecified) | 58.5* | 75.1* | 1.2 | 77.8* | -7.6 | 68.3*
